High-throughput results deposited in PubChem by several laboratories.
The list is not random: actives were taken first. Their share in the collection is about 1.4%.
DAGLB inhibitor: DAGLB lipase inhibitors, primary screen, biochemical, fluorescence, HTS. Diacylglycerol lipase-beta (Homo sapiens), Q8NCG7. HEK293T DAGLB membrane lysate, EnzChek fluorogenic substrate. inhibition, % at 5.17 µM. 340,000 compounds, 0.059% hits. AID 504411, 2011; in the data active = inhibition above about 34%;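 note: 0% = enzyme with vehicle and 100% = wells lacking enzyme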
Tn6 DDE FP: inhibitors of Tn6 peptide binding to fibrin DD(E), primary screen, biochemical, fluorescence polarization, human fibrin, Tn6 probe. Fibrinogen beta chain (Homo sapiens), P02675. Fibrin DD(E) TRITC-Tn6 fluorescence polarization displacement. inhibition, % at 8.3 µM. 370,000 compounds, 0.21% hits. AID 720509, 2013;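 active = inhibition above a per-campaign cutoff: mean of compounds within control limits plus 3 SD, cut at about 15% in these data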;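 note: 0% = median of all compound wells on the plate and 100% = blocking peptide control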
Target sequence (P02675 whole entry, looked up): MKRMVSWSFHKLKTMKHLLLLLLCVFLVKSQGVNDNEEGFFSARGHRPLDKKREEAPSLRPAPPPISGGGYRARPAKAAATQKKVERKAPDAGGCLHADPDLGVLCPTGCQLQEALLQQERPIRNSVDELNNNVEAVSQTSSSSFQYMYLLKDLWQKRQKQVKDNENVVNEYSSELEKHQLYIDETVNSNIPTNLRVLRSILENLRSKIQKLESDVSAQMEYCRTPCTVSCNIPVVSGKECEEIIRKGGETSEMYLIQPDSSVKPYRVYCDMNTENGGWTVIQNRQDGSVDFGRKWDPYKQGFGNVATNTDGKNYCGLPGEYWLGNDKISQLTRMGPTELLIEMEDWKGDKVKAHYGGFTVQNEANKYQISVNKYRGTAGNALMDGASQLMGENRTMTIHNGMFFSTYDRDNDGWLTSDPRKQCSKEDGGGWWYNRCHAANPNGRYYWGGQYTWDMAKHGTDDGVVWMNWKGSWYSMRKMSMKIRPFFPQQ
H9c2 protect: cardioprotection against H2O2-induced cell death, primary screen, uHTS, H9c2 cells, ATPLite luminescence | H9c2 cardiomyocytes, H2O2 injury protection, 2 h | AID 588492, 2011 | 360,000 compounds, 0.63% hits | protection from H2O2 cell death, % at 20 µM;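 active = compounds giving at least 50% protection of heart cells from peroxide-induced death in the single-dose screen, raw or plate-pattern-corrected value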;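 note: 0% = DMSO wells with peroxide and 100% = DMSO wells without peroxide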
TAG inh: inhibitors of triacylglycerol accumulation, primary screen, cell-based, uHTS, fluorescence, H9c2 | H9c2 cells, Nile Red lipid (TAG) fluorescence; cells loaded with 200 µM oleic acid | inhibition, % at 12.5 µM | 230,000 compounds, 0.66% hits;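 active = pattern-corrected inhibition of lipid staining of at least 50% with the nuclear-stain viability signal not falling by more than 50%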;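 note: 0% = DMSO wells and 100% = triacsin C control wells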
MT1-MMP act inh: blockers of MT1-MMP proenzyme processing, primary screen, HT1080 RFP-PRO-GFP cells, GFP/RFP fluorescence | Matrix metalloproteinase-14 (Homo sapiens), P50281 | GFP/RFP ratio fluorescence, overnight; percent of plate control window, DMSO zero | GFP/RFP ratio change, % at 20 µM | 360,000 compounds, 0.061% hits;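 active = GFP/RFP ratio change of at least 30% with cell ATP level not reduced by more than half and red fluorescence within 50% of control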
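Assay system: HT1080 RFP-PRO-GFP cells. Benchmarks: DMSO vehicle wells and RFP-L50D-GFP reporter cell wells. Times: overnight cell settling, then overnight compound exposure, 37 °C, 5% CO2. Compound: 20 µM single dose, 1% DMSO. Read-out basis: GFP/RFP fluorescence ratio.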
Tn7 DDE FP: inhibitors of Tn7 peptide binding to fibrin DD(E), primary screen, biochemical, fluorescence polarization, human fibrin, Tn7 probe | Fibrinogen beta chain (Homo sapiens), P02675 | FP displacement of FITC-Tn7 peptide from fibrin DD(E); 0% = median of compound wells per plate | inhibition, % at 8.3 µM | 370,000 compounds, 0.13% hits | AID 720508, 2013;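 active = inhibition above the mean of compounds falling within the control limits plus 3 SD of them, cut at about 14% in these data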;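 note: 0% = plate median of compound wells and 100% = 10 µM Aha-Tn7 peptide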
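Assay system: human fibrin DD(E). Input: DD(E) 2 µM final. Medium: Tris buffer with calcium and detergent, pH 7.8. Compound dosing: single point at 8.3 µM. Timing: 10 min plus 3 h, room temperature. Technique: fluorescence polarization of the labelled Tn7 tracer. Read-out: percent inhibition. Replicates: singlicate testing.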
Active calls of the source: *; nt = no result given.

SMILES	DAGLB inhibitor	Tn6 DDE FP	H9c2 protect	TAG inh	MT1-MMP act inh	Tn7 DDE FP
C[C@@H]1CN([C@H](C)CO)S(=O)(=O)c2ccc(C#Cc3ccccc3F)cc2O[C@H]1CN(C)C(=O)c1ccc2c(c1)OCO2	-4	-7	106*	3	-19	-2
O=C(CCc1nc2ccccc2c(=O)[nH]1)N1CCN(S(=O)(=O)c2ccccc2Br)CC1	1	-2	71*	9	-13	2
O=C(CCCN1C(=O)/C(=C/c2cccs2)SC1=S)NNC(=O)c1ccncc1	5	-8	-5	nt	3	1
CCOc1ccccc1NC(=O)CSc1nnc(Cc2ccc(OC)cc2)c(=O)n1N	-4	-2	10	38	0	3
CCOc1ccc(/C=N/NC(=O)C(O)c2ccccc2)c(O)c1 (centres undefined)	0	6	52*	nt	1	3
CCc1c(C)[nH]n(-c2nc(-c3ccccc3)cs2)c1=O	1	7	2	-4	1	3
CCC(c1nnnn1Cc1ccco1)N(Cc1ccccc1OC)Cc1cc2cc(C)ccc2[nH]c1=O (centres undefined)	2	7	-23	6	-26	-3
OCCCn1c(C2CCCN2c2nc(-c3ccc(Cl)cc3)cs2)nc2cc(Cl)c(Cl)cc21 (centres undefined)	1	2	-3	39	4	1
C(=N\Nc1nc2ccccc2[nH]1)/c1cccc2nccnc12	nt	-2	51*	52*	3	-1
CCOC(=O)Nc1nc(-c2ccccc2)c(C(=O)c2ccc(Cl)cc2)s1	-5	-7	7	59*	10	-5
COc1ccc(C2Nc3ccccc3C(=O)N2Cc2ccco2)cc1COc1c(C)cc(NC(C)=O)cc1C (centres undefined)	nt	-5	nt	nt	nt	-3
Cc1nc(N2CCN(S(=O)(=O)c3ccccc3)CC2)c2c3c(sc2n1)CC(C)CC3 (centres undefined)	2	0	28	nt	-27	-3
COc1cccc(-c2cc3nc(C)c(C)c(N4CCN(C(=O)c5ccoc5)CC4)n3n2)c1	-3	2	56*	23	-5	-1
C=CC[C@H](CC(=O)N(CCO)Cc1ccccc1)C(=O)N[C@H](COC(=O)[C@@H](CC=C)Cc1ccc(F)cc1)C(C)(C)C	-8	8	8	37	-13	8
Cn1c2c(c(=O)n(C)c1=O)C(c1ccc(Br)cc1)Nc1ccccc1O2 (centres undefined)	-1	5	51*	nt	-4	-6
C=CCN1C(=O)[C@H](CC(=O)N2CCC(c3ccccc3)CC2)[C@@]2(C(=O)OCC)CCCC=C12	nt	0	nt	nt	nt	-7
Cc1nn(-c2ccccc2)c(C)c1/C=N/NC(=O)c1cc(C2CC2)[nH]n1	-1	1	60*	-16	4	2
O=S(=O)(c1ccc(Cl)cc1)N1CCN(Cc2ccc(O)c3ncccc23)CC1	7	-10	30	53*	2	-5
CC(=O)Nc1cc(-c2cccc(F)c2)cn2c(-c3ccc(S(C)(=O)=O)cc3)cnc12	nt	7	35	15	-14	-9
CCOC(=O)C1=NOC(C(=O)NCCO)(C(=O)C2CC2)C1 (centres undefined)	nt	-2	nt	nt	nt	3
CC(C)C[C@H]1COc2cc(Br)ccc2S(=O)(=O)N1Cc1cn(CCC2OCCO2)nn1	nt	4	nt	nt	nt	-2
O=C(CSc1nnc(-c2ccccn2)n1-c1ccccc1)Nc1ccccc1-c1ccccc1	nt	-11	nt	nt	nt	4
CCCCNC(=O)C1(C(C)=O)CC(C(=O)OCC)=NO1 (centres undefined)	nt	9	nt	nt	nt	1
Cc1cc(-c2nn3c(-c4ccccc4)nnc3s2)c2ccccc2n1	-2	-5	64*	nt	4	5
C[C@H](O)[C@@H]1CN2CCc3c([nH]c4c(-c5ccc6c(c5)OCO6)cccc34)[C@@H]2C[C@@H]1N(C)C(=O)NC1CCCCC1	nt	1	nt	nt	nt	-6
SMILES	DAGLB inhibitor	Tn6 DDE FP	H9c2 protect	TAG inh	MT1-MMP act inh	Tn7 DDE FP
Cc1cccc(NC(=O)COc2cccc3c2CCNC3=O)c1	-5	2	59*	17	6	0
Cc1cccc(NC(=O)CN2C(=O)CCSc3ccccc32)c1C	nt	11	nt	nt	nt	4
O=C(CNC(=O)c1[nH]cnc1C(=O)NC(c1ccccc1)c1ccccc1)OCc1ccccc1	-1	-14	58*	-13	-2	1
O=C1c2cccc(NCCNCCO)c2C(=O)c2cccc(NCCNCCO)c21	0	48*	-8	135	42	9
CCC(=O)NCCn1c(C)cc2ccccc21	2	nt	12	10	5	nt
COCCNc1nc(NCCNC(C)=O)c2sc(-c3ccccc3)cc2n1	nt	-4	4	10	6	3
Cc1cc(N2CCN(CC(C)(C)O)C[C@@H]2C)ccc1N1CCN(Cc2ccccc2)[C@H](C)C1	nt	-2	nt	nt	nt	3
O=C(COC(=O)c1ccc(O)cc1)c1ccc2c(c1)OCCO2	-2	0	-14	-16	-2	2
COc1ccc2c(c1O)Cc1ccccc1C2=O	3	nt	2	-9	35*	nt
COc1ccc(OCC(O)Cn2c(Nc3cccc(C)c3)nc3c2c(=O)n(C)c(=O)n3C)cc1 (centres undefined)	1	-4	64*	nt	0	-7
COc1ccc(C(C)c2cc3c(cc2OCC(=O)O)OCO3)cc1 (centres undefined)	nt	5	nt	nt	nt	-1
O=c1[nH]c2cccc(Cl)c2c2ccccc12	2	12	51*	-4	1	0
O=C(Cc1n[nH]c(=O)c2ccccc12)NCc1ccccn1	2	1	54*	-9	-3	1
Cc1ccc(C(=O)n2ccc3ccc(-c4ccc5ccn(Cc6ccc(C#N)cc6)c5c4)cc32)cc1	nt	1	nt	nt	nt	8
Nc1[nH]c(C(=O)c2ccccc2)c(-c2ccc(Br)cc2)c1C(=O)NCCCN1CCOCC1	nt	0	nt	nt	nt	0
CC(C)(C)OC(=O)CNC(=O)c1[nH]cnc1C(=O)Nc1ccc(CNC(=O)OC(C)(C)C)cc1	-1	-6	87*	-14	-11	-2
CCCCN(CC)C(=O)c1cc2cc3ccc(OC)cc3nc2o1	-7	-5	4	-1	nt	4
O=c1c2ccccc2nc(-c2ccc(Cl)c(Cl)c2)n1O	1	2	63*	5	-3	-1
